Data taken from article PMC2937276 (Molecular cancer therapeutics, 2010).
Where two headings read alike, the source gives them in different places.

How the values were obtained:
GBM culture GBM6 = experiment: XTT cell proliferation assay; assay type: cell-based, Human; settings: Homo sapiens, GBM6, 36 h
Procedure, shortened: (§1)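 Primary human or mouse GBM cultures (DMEM, 10% FBS) were seeded at 5000 cells per 96-well well. Cells were cultured with test compound or vehicle for 36 h. Proliferation was read by XTT assay in quadruplicate. IC50 came from nonlinear-regression curve fitting.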

GBM culture 42 = experiment: XTT cell proliferation assay; assay type: cell-based, Mouse; settings: Mus musculus, 36 h
Procedure, shortened: as §1

[1] = assay type: in vivo, CD-1 mice; settings: for Kp: brain and plasma
GBM culture GBM12 = experiment: XTT cell proliferation assay; assay type: cell-based, Human; settings: Homo sapiens, 36 h
Procedure, shortened: as §1

GBM culture GBM59 = experiment: XTT cell proliferation assay; assay type: cell-based, Human; settings: Homo sapiens, 36 h
Procedure, shortened: as §1

GBM culture 2000 = experiment: XTT cell proliferation assay; assay type: cell-based, Mouse; settings: Mus musculus, 36 h
Procedure, shortened: as §1

GBM culture 2736 = experiment: XTT cell proliferation assay; assay type: cell-based, Mouse; settings: Mus musculus, 36 h
Procedure, shortened: as §1

GBM cells = experiment: Apoptosis analysis; assay type: cell-based, Mouse; settings: 250 nM
Procedure, shortened: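 Two apoptosis read-outs on primary mouse GBM cultures (DMEM, 10% FBS), each with 250 nM compound for the indicated times. Pyknotic nuclei: 10,000 cells per chamber-slide well, fixed in fresh 4% PFA for 15 min, Hoechst 33258 at 5 µg/ml for 5 min. Nuclei were scored by fluorescence microscopy as % pyknotic over total across three areas. Cleaved caspase-3: western blot. Mean of three independent experiments ± SD.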

[2] = tested on: EGFR-driven mouse GBM tumor primary cell cultures (GBM-1 & -2); experiment: Cell counting, growth of GBM cell cultures under drug; assay type: cell-based; settings: increasing concentrations for 24 hours; 250 nM over time
Procedure, shortened: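 Mouse primary GBM cultures (GBM-1: wild-type plus vIII EGFR; GBM-2: EGFRvIII), alongside primary mouse astrocytes, kept in DMEM with 10% FBS. Cells exposed to increasing test-compound concentrations for 24 h, or to 250 nM for varying times. Viable cells counted and expressed as percent of untreated cells. Mean of triplicates with S.D.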

GBM culture GBM15 = experiment: XTT cell proliferation assay; assay type: cell-based, Human; settings: Homo sapiens, 36 h
Procedure, shortened: as §1

[3] = tested on: Hsp90 client proteins EGFR, Akt, Cdk4 and CyclinD1; experiment: Immunoblot analysis of Hsp90 client proteins in human GBM cultures; assay type: cell-based; settings: human primary GBM culture cells; 250 nM, 24 hours
Procedure, shortened: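 Human primary GBM cultures in DMEM with 10% FBS, given 250 nM test compound or vehicle for 24 h. Lysed in RIPA with 5 mM Na3VO4 and protease inhibitors. Equal protein (40 µg) resolved by SDS-PAGE, transferred to PVDF, blocked in TBS-T with 1% BSA and 5% milk. Primary antibodies overnight at 4°C, secondary 1:10000 for 1 h at room temperature, ECL.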

GBM culture GBM43 = experiment: XTT cell proliferation assay; assay type: cell-based, Human; settings: Homo sapiens, 36 h
Procedure, shortened: as §1

[4] = tested on: EGFRvIII-driven GBM tumors; experiment: Treatment of mice bearing GBM tumors; assay type: in vivo
Procedure, shortened: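 Adult (≥3 months) conditional EGFR*/Cdkn2a/Pten/CAG-luc mice under ketamine/xylazine received 250 nL adeno-CMV-Cre stereotaxically into the brain. Tumours were followed by luciferin (225 mg/kg IP) bioluminescence and randomised at the signal threshold. Dosing: 100 mg/kg IP in DMA/Tween 20/Cremophor/saline vehicle, or vehicle alone, thrice weekly ×2 weeks, then twice weekly for >100 days. At 180 days, survivors were perfused with PFA; coronal paraffin sections were H&E-stained. N=5 control, N=4 treated.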

GBM culture 46 = experiment: XTT cell proliferation assay; assay type: cell-based, Mouse; settings: Mus musculus, 36 h
Procedure, shortened: as §1

[5] = tested on: Hsp90 client proteins EGFR, Akt, Cdk4 and Cyclin D1; experiment: Immunoblot analysis of Hsp90 client proteins in mouse GBM cultures; assay type: cell-based
Procedure, shortened: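 Mouse GBM-1 and GBM-2 cultures and primary astrocytes treated with 250 nM test compound for varying times, or for 24 h against vehicle. RIPA lysates with 5 mM Na3VO4 and protease inhibitors. 40 µg resolved by SDS-PAGE onto PVDF, blocked in TBS-T/BSA/milk. Primary antibodies overnight at 4°C, secondary 1:10000 for 1 h at room temperature, ECL detection. Dynamin as control.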

GBM culture 2227 = experiment: XTT cell proliferation assay; assay type: cell-based, Mouse; settings: Mus musculus, 36 h
Procedure, shortened: as §1

GBM culture 69 = experiment: XTT cell proliferation assay; assay type: cell-based, Mouse; settings: Mus musculus, 36 h
Procedure, shortened: as §1

GBM culture GBM-1 = experiment: XTT cell proliferation assay; assay type: cell-based, Mouse; settings: Mus musculus, GBM1, 36 h
Procedure, shortened: as §1

GBM culture 2415 = experiment: XTT cell proliferation assay; assay type: cell-based, Mouse; settings: Mus musculus, 36 h
Procedure, shortened: as §1

[6] = tested on: primary astrocytes cultures; experiment: Cell counting, growth of primary astrocytes under drug; assay type: cell-based, Mouse; settings: increasing concentrations for 24 hours; 250 nM over time
Procedure, shortened: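 Primary mouse astrocyte cultures were grown with rising compound concentrations for 24 h, then counted. A second set was exposed to 250 nM for the indicated times before viable-cell counts. Counts are expressed as % of untreated cells. Values are means of triplicates with SD; t-test.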

[7] = Brain concentrations of HSP90 inhibitors after a single i.p. injection; settings: NCR-Nude, mouse, intraperitoneal
GBM culture GBM-2 = experiment: XTT cell proliferation assay; assay type: cell-based, Mouse; settings: Mus musculus, GBM2, 36 h
Procedure, shortened: as §1

GBM culture GBM22 = experiment: XTT cell proliferation assay; assay type: cell-based, Human; settings: Homo sapiens, 36 h
Procedure, shortened: as §1

GBM culture 2231 = experiment: XTT cell proliferation assay; assay type: cell-based, Mouse; settings: Mus musculus, 36 h
Procedure, shortened: as §1

GBM culture 2414 = experiment: XTT cell proliferation assay; assay type: cell-based, Mouse; settings: Mus musculus, 36 h
Procedure, shortened: as §1

[8] = Hepatotoxicity and toxicity on exposure in mice; assay type: in vivo
GBM culture 102 = experiment: XTT cell proliferation assay; assay type: cell-based, Mouse; settings: Mus musculus, 36 h
Procedure, shortened: as §1

GBM culture 41 = experiment: XTT cell proliferation assay; assay type: cell-based, Mouse; settings: Mus musculus, 36 h
Procedure, shortened: as §1

GBM culture GBM39 = experiment: XTT cell proliferation assay; assay type: cell-based, Human; settings: Homo sapiens, GBM39, 36 h
Procedure, shortened: as §1

GBM culture 103 = experiment: XTT cell proliferation assay; assay type: cell-based, Mouse; settings: Mus musculus, 36 h
Procedure, shortened: as §1

GBM culture GBM8 = experiment: XTT cell proliferation assay; assay type: cell-based, Human; settings: Homo sapiens, 36 h
Procedure, shortened: as §1

[9] = male, CD-1, mouse, brain, iv, 25 mg/kg
[10] = male, CD-1, mouse, brain, iv, 70 mg/kg
[11] = male, CD-1, mouse, plasma, iv, 25 mg/kg
[12] = male, CD-1, mouse, plasma, iv, 70 mg/kg
[13] = repeat dose, 25 mg/kg i.v. every other day

For `O=C1OCC/C=C/CC/C=C/C(=N/OCC(=O)N2CCCCC2)Cc2c(Cl)c(O)cc(O)c21` [NXD30001], the IC50 (GBM culture GBM6) was 1220 ± 35.1 nM, the IC50 (GBM culture 42) was 73.8 ± 0.7 nM and the “AUC(0-t)” value ([1]; brain, repeated i.v. injections 25 mg/kg every other day, 7 doses) was 940 ng·h/g. The “AUC(0-t)” value ([1]; brain, single i.v. injection 70 mg/kg) was 1073 ng·h/g, the Kp ([1]; male, CD-1, mouse, iv, 25 mg/kg) was 0.135 and the Kp ([1]; male, CD-1, mouse, iv, 70 mg/kg) was 0.201. It also gave a Cmax [1, 9] of 210 ng/g, a Tmax [1, 9] of 0.25 h and a half-life [1, 9] of 8.99 h. It also gave a Cmax [1, 10] of 223 ng/g, a Tmax [1, 10] of 0.5 h and a half-life [1, 10] of 4.07 h. It also gave an AUC(0-t) [1, 11] of 6960 ng·h/mL, a C0 at 0.5 h [1, 11] of 4530 ng/mL and a Vd [1, 11] of 27.9 L/kg. It also gave a clearance [1, 11] of 59.8 mL/min/kg, a half-life [1, 11] of 5.4 h and an AUC(0-t) [1, 12] of 5350 ng·h/mL. It also gave a C0 [1, 12] of 2140 ng/mL, a Vd [1, 12] of 51.5 L/kg and a clearance [1, 12] of 217 mL/min/kg. The half-life [1, 12] was 2.74 h, the “concentration detected in brain prior to the last dose” value [1, 13] was “less than 10 ng/g” and the “concentration detected in plasma prior to the last dose” value [1, 13] was “less than 10 ng/mL”. The IC50 (GBM culture GBM12) was 2330 ± 60 nM, the IC50 (GBM culture GBM59) was 232 ± 13.2 nM and the IC50 (GBM culture 2000) was 115 ± 9.4 nM. For the same compound, the IC50 (GBM culture 2736) was 77.6 ± 2.8 nM, the “cleaved-caspase 3 (western blot)” value (GBM cells) was “appearance of cleaved-caspase 3” and the “increase in apoptosis level (pyknotic nucleated cells)” value (GBM cells) was 10 fold. For the same compound, the “inhibition of GBM cell growth” value [2] was “dose and time dependent inhibition of GBM cell growth”, the IC50 (GBM culture GBM15) was 60.7 ± 0.5 nM and the “Hsp90 client protein levels (western blot)” value (from here on “Hsp90 client protein levels”) [3] was “deplete the Hsp90 client proteins EGFR, Akt, Cdk4 and CyclinD1”. For the same compound, the IC50 (GBM culture GBM43) was 86.3 ± 0.2 nM, the “effect on survival (Kaplan-Meier)” value ([4]; 100 mg/kg i.p. thrice weekly (X2) then twice weekly, versus vehicle) was “statistically significant prolongation in survival” and the “survival of treated animals” value ([4]; half of the treated animals, 100 mg/kg i.p. thrice weekly (X2) then twice weekly, N=4 treated) was > 180 days. For the same compound, the “histological analysis of H&E stained brain sections of surviving animals” value ([4]; surviving treated animals, after 180 days) was “few remaining tumor cell clusters”, the IC50 (GBM culture 46) was 54.3 ± 12.5 nM and the “Hsp90 client protein levels” value ([5]; GBM-1 & -2 cultures, 250 nM for the indicated times) was “degradation of the Hsp90 client proteins EGFR, Akt, Cdk4 and Cyclin D1”. The “Hsp90 client protein levels” value ([5]; mouse primary GBM culture cells, 250 nM, 24 hours) was “deplete the Hsp90 client proteins EGFR, Akt, Cdk4 and CyclinD1”, the IC50 (GBM culture 2227) was 134 ± 7.7 nM and the IC50 (GBM culture 69) was 73.4 ± 2.5 nM. For the same compound, the IC50 (GBM culture GBM-1) was 78.3 ± 8.3 nM, the IC50 (GBM culture 2415) was 251 ± 57.7 nM and the “inhibition of astrocyte growth” value [6] was “but not of astrocytes”. It also gave a concentration at 6 h ([7]; 100 mg/kg) of 676 ng/g, a concentration at 12 h ([7]; 100 mg/kg) of 823 ng/g and a concentration at 24 h ([7]; 100 mg/kg) of 271 ng/g. It also gave a concentration at 48 h ([7]; 100 mg/kg) of 10.7 ng/g, a concentration at 6 h ([7]; 150 mg/kg) of 1440 ng/g and a concentration at 12 h ([7]; 150 mg/kg) of 3420 ng/g. For the same compound, the concentration at 24 h ([7]; 150 mg/kg) was 900 ng/g, the concentration at 48 h ([7]; 150 mg/kg) was 116 ng/g and the IC50 (GBM culture GBM-2) was 111 ± 9.4 nM. It also gave an IC50 (GBM culture GBM22) of 5260 ± 152 nM, an IC50 (GBM culture 2231) of 146 ± 3.7 nM and an IC50 (GBM culture 2414) of 31.7 ± 4.9 nM. The “toxicity observed in the treated animals” value ([8]; GBM-bearing mice treated with 100 mg/kg i.p.) was “absence of toxicity”, the hepatotoxicity ([8]; short and long term exposure in mice, data not shown and ref 13) was “does not result in hepatotoxicity” and the IC50 (GBM culture 102) was 360 ± 21.6 nM. The IC50 (GBM culture 41) was 80.2 ± 5.9 nM, the IC50 (GBM culture GBM39) was 111.6 ± 1 nM and the IC50 (GBM culture 103) was 576 ± 14.8 nM. It also gave an IC50 (GBM culture GBM8) of 5690 ± 450 nM.
